Sampled rows, rich in hits. Any-hit rate of the full collection: about 1.6%.
F508del corr = correctors of CFTR F508del function in bronchial epithelial cells | CFBE cells, YFP halide quenching; stimulated with forskolin plus potentiator P3; % fluorescence drop versus neutral controls | activity (quench increase), % at 7.58 µM | 0.36% of 350,000 active | AID 720511;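 active = mean added fluorescence quench of at least 8% versus neutral control, with both replicates also reaching 8%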;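 note: cells transiently co-express mutant CFTR-F508del with the halide-sensitive YFP; corrector assay measuring rescue of mutant channel to the surface after 24 h compound exposure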
SUMO1 PPI mod = SUMO1-SIM interaction modulation. P63165. SUMO1 binding to a labelled peptide, TR-FRET, 1 h. inhibition, % at 20 µM. 0.33% of 360,000 active. AID 602429; in the data active = inhibition above about 37%
Target sequence (P63165 whole entry, looked up): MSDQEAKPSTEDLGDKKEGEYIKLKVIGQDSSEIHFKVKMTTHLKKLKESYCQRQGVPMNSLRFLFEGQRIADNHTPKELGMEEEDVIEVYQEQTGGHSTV
DNMT1 block = DNMT1 (human) enzyme inhibition; P26358; DNMT1 molecular beacon, Hinp1I cleavage, fluorescence; inhibition (reported as % activation of signal), % at 10 µM; 0.83% of 360,000 active; AID 588458; in the data active = inhibition above about 50%
STEP inh = blocks human striatal-enriched tyrosine phosphatase; P54829; recombinant STEP, OMFP fluorogenic substrate, fluorescence; inhibition, % at 20 µM; 0.25% of 360,000 active;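 active = inhibition at 20 µM, scaled per plate between control wells, above about 37%, limit read from the data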;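 note: 0% = DMSO with enzyme and substrate and 100% = substrate only without enzyme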
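material = STEP tyrosine phosphatase | reagent = fluorogenic phosphatase substrate OMFP at 25 µM final | doses = single compound dose of 20 µM, 1% DMSO final | schedule = 20 min reaction, room temperature, in the dark | measured by = fluorescence, 480/540 nm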
LMPTP block = LMPTP (human) inhibition; AID 651560; P24666; 0.22% of 360,000 active; recombinant LMPTP-A, OMFP fluorogenic substrate, fluorescence intensity; inhibition, % at 20 µM;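 active = compounds that cut the enzyme signal by at least half of the control window in the single-dose screen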;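 note: plate controls were DMSO wells with enzyme plus substrate for no effect and substrate without enzyme for full effect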
Target sequence (P24666 whole entry, looked up): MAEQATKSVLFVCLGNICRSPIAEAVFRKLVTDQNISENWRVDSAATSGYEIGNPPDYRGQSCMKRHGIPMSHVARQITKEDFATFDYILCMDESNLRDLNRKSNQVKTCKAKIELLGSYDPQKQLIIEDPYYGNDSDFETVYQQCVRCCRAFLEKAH
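Assay system: LMPTP-A, protein tyrosine phosphatase of low molecular weight / Medium: pH 6.0 Bis-Tris buffer with DTT and Triton X-100 / Schedule: 50 min enzyme reaction at room temperature, protected from light / Measured by: endpoint fluorescence intensity from OMFP dephosphorylation / Read-out basis: % inhibition relative to no-enzyme and uninhibited control wells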
Scp1 inh = inhibitors of human Scp-1 phosphatase | Recombinant Scp1, phosphopeptide, malachite green phosphate absorbance | inhibition, % at 20 µM | 0.88% of 340,000 active | AID 493091;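 active = inhibition above about 50% at 20 µM, limit read from the data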;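 note: plate controls were DMSO wells with enzyme for no effect and wells lacking enzyme for full effect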
Target sequence (Q9GZU7 76-261 limits assumed): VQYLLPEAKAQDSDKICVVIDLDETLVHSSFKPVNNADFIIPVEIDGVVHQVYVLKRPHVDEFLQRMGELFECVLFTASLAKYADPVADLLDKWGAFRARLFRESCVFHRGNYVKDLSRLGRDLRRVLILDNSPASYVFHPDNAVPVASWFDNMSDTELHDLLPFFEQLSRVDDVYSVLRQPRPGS
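Test system: SCP-1 phosphatase catalytic domain, residues 76-261 | Compound dosing: One concentration, 20 µM, with 1.0% DMSO | Schedule: 45 min room-temperature reaction, 5 min colour, 30 min stabiliser | Detection: Absorbance at 630 nm | Read-out basis: % inhibition of SCP-1 phosphate liberation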
Scp-1 conf = Scp-1 (human) inhibition, single-dose confirmed; inhibition, % at 20 µM; recombinant SCP-1 catalytic domain, phosphate release, malachite green absorbance; AID 540281; shares compounds with Scp1 inh; 61% of 2,500 active;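 note: plate controls were DMSO with enzyme for no effect and buffer wells lacking enzyme for full effect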
MG interference = counter-screen for Scp-1 inhibitors: colorimetric interference; shares compounds with Scp1 inh; Colorimetric interference counterscreen, malachite green absorbance 630 nm; apparent inhibition (interference), % at 20 µM; 2,500 tested, under 10 active; AID 540313;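 note: compounds added after enzyme reaction finished so only phosphate colour detection is probed; plate controls were DMSO wells with completed Scp-1 reaction for no effect and substrate wells lacking enzyme for full effect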
Scp1 DSF = binds human Scp-1, shifting its melting temperature; shares compounds with Scp1 inh; Recombinant SCP1, Sypro Orange thermal shift Tm; thermal shift relative to vanadate control, % at 40 µM; 25% of 1,500 active; AID 540329;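 active = substances whose mean melting-temperature shift, as a percentage of the reference inhibitor's shift, reaches about 5.3%, limit read from the data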;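 note: 0% = Tm of DMSO wells and 100% = Tm with sodium orthovanadate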
Beacon interf DR = beacon fluorescence artifact, dose response counter-screen | shares compounds with DNMT1 block | molecular beacon fluorescence, spectral interference counter-screen | IC50, µM | 200 tested, under 10 active; call rule not given here
DNMT1 confirm = DNMT1 inhibition confirmation, single concentration | inhibition, % at 10 µM | 8% of 2,300 active | shares compounds with DNMT1 block | DNMT1 molecular beacon HinP1I cleavage, fluorescence;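 active = average inhibition of at least 30% in the single-concentration confirmation test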
Beacon interf = beacon fluorescence artifact counter-screen; shares compounds with DNMT1 block; DNMT1 molecular beacon spectral interference counterscreen, fluorescence 485/520; activation (fluorescence interference), % at 10 µM; 1% of 2,300 active; AID 602387;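 active = activation of at least 30% at 10 µM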;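 note: DNMT1 catalytic domain with a HinP1I cleavage step and a FAM/dabcyl DNA beacon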
STEP inh conf = confirmation of human STEP phosphatase inhibitors; shares compounds with STEP inh; recombinant STEP, OMFP fluorogenic substrate, fluorescence; inhibition, % at 20 µM; 32% of 520 active; AID 623866; call rule not given here;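 note: 0% = enzyme with substrate plus DMSO and 100% = substrate without enzyme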
Numbers without * were called inactive; / = no result shown.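 Rule for the calls, unless noted: active = inhibition of at least 30% at 20 µM; inactive = the rest.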

SMILES	F508del corr	SUMO1 PPI mod	DNMT1 block	STEP inh	LMPTP block	Scp1 inh	Scp-1 conf	MG interference	Scp1 DSF	DNMT1 confirm	Beacon interf	others
Cc1ccc(/C=c2\sc3nc(-c4ccccc4Br)nn3c2=O)o1	/	24	104*	11	35	92*	61*	-21	9.2*	4	2
COc1ccc(NC(=O)N(C)C[C@@H]2Oc3ccc(NC(=O)C4CCCCC4)cc3C(=O)N([C@@H](C)CO)C[C@@H]2C)cc1	1	/	/	/	/	/	/	/	/	/	/
CCOc1ccccc1C(O)C1=CC(=O)c2ccccc2C1=O (stereo not drawn)	0	9	96*	2	27	75*	54*	-19	14*	11	-3
Cc1cccc(N2NC(=O)/C(=C/c3ccc(-c4ccc(Cl)c(C(=O)O)c4)o3)C2=O)c1	1	30	84*	21	26	71*	56*	-23	12*	12	0
Cc1nnn(-c2nonc2N)c1C(=O)N/N=C/c1ccccc1O	/	3	79*	11	36	51*	64*	-12	-4	12	-1
O=C1NN(c2ccccc2)C(=O)/C1=C/c1ccc(-c2ccc(Cl)c(C(=O)O)c2)o1	2	20	85*	18	9	70*	62*	-8	14*	12	0
O=C1Nc2ccc(S(=O)(=O)NCc3ccccn3)c3cccc1c23	/	-9	54*	16	13	86*	61*	-6	-8	1	4
O=C(Cc1cccs1)Nc1nnc(Cc2ccccc2)s1	/	5	99*	12	42	82*	76*	-8	4	8	2
Cc1ccc(F)cc1S(=O)(=O)N[C@@H]1CCN(Cc2cccc3[nH]ccc23)C1	1	/	/	/	/	/	/	/	/	/	/
CCOc1ccccc1C(N)=O	0	3	2	1	-1	-9	/	/	/	/	/
COc1ccccc1/C=c1\sc2nc(-c3ccccc3OC)nn2c1=O	/	-1	-17	8	0	-7	/	/	/	/	/
CN(C)c1cc(-c2ccc(Cl)cc2)oc(=O)c1Cl	-1	-22	0	3	-1	-10	/	/	/	/	/
CCOc1cc(/C=C2/NC(=O)NC2=O)cc(Br)c1OCc1ccc(C(=O)O)cc1	0	2	-2	96*	56*	73*	88*	-4	-50	/	/	STEP inh conf=23
O=C(Cc1cccs1)Nc1nnc(CCc2ccccc2)s1	/	-3	2	-1	1	0	/	/	/	/	/
N=C1C(c2nc3ccccc3s2)=C(O)CN1NC(=O)c1c[nH]c2ccccc12	2	-7	65*	37	35	64*	54*	-15	4	2	0
C[C@H](CO)N1C[C@H](C)[C@@H](CN(C)C(=O)CC2CC2)Oc2cc(C3=CCCC3)ccc2S1(=O)=O	1	/	/	/	/	/	/	/	/	/	/
CN(C)c1cc(-c2ccc(Cl)c(Cl)c2)oc(=O)c1Cl	0	26	62*	96*	60*	107*	81*	-18	3	0	-2	STEP inh conf=13
Cc1ccc(-c2nc3s/c(=C\c4ccco4)c(=O)n3n2)cc1	/	4	79*	5	4	67*	49*	-7	5	5	-1
CC(C)(CS(=O)(=O)[O-])NC(=O)CC[N+](C)(C)CCO	/	28	116*	52*	-2	60*	43*	-13	-11	86*	6	Beacon interf DR=>99
O=C(COc1cccnc1[N+](=O)[O-])Nc1ncc(Cl)cc1Cl	2	15	83*	1	10	62*	63*	-13	10.0*	3	-2
CCCn1c(=O)c2sccc2n2c(CCCC(=O)NCc3ccco3)nnc12	-2	8	77*	17	2	69*	54*	-9	-5	1	2
CCCCCc1nnc(NC(=O)Cc2cccs2)s1	/	4	59*	9	6	68*	85*	1	6.3*	10	2
Cc1ccc(/C=c2/sc3nnc(-c4ccccc4Cl)n3c2=O)o1	/	19	22	5	1	49	/	/	/	/	/
Oc1ccc(N=Nc2c(O)ccc3ccccc23)cc1	0	-36	-25	4	6	-8	/	/	/	/	/
Cc1cccc(C)c1NC(=O)CSCC(=O)O	/	-2	1	-4	0	-3	/	/	/	/	/
SMILES	F508del corr	SUMO1 PPI mod	DNMT1 block	STEP inh	LMPTP block	Scp1 inh	Scp-1 conf	MG interference	Scp1 DSF	DNMT1 confirm	Beacon interf	others
N=c1c2ccccc2nnn1-c1ccc(C(F)(F)F)cc1	0	-6	24	94*	68*	73*	62*	-11	-5	/	/	STEP inh conf=17
CC(C)c1nnc(NC(=O)Cc2cccs2)s1	-2	0	-2	0	-2	-3	/	/	/	/	/
COc1cc2c(C#N)c(N3CCOCC3)nc(N)c2c(N)n1	/	16	36	6	8	4	/	/	/	/	/
CC(C)(C)Cc1nnc(NC(=O)Cc2cccs2)s1	3	3	56*	8	21	58*	63*	-21	7.2*	9	1
COCC#Cc1ccc([C@H]2[C@@H](CO)N3C(=O)CN(C(=O)Nc4ccccc4F)C[C@H]23)cc1	-1	/	/	/	/	/	/	/	/	/	/
COc1ccc(S(=O)(=O)N(C)C[C@H]2OCCCC[C@H](C)Oc3ccc(NC(=O)c4ccncc4)cc3C(=O)N([C@@H](C)CO)C[C@H]2C)cc1	-2	/	/	/	/	/	/	/	/	/	/
C[C@@H]1CCCCO[C@@H](CN(C)C(=O)Nc2cccc3ccccc23)[C@H](C)CN([C@H](C)CO)C(=O)c2cc(NC(=O)CCC(F)(F)F)ccc2O1	4	/	/	/	/	/	/	/	/	/	/
